Reference: ChEMBL document CHEMBL1268848, “Selenium-containing analogs of SAHA induce cytotoxicity in lung cancer cells” (Bioorg Med Chem Lett, 2010)
The source made the active and inactive calls. The rule behind the calls is not given here.

Legend:
[1] = target: RAC-alpha serine/threonine-protein kinase (Homo sapiens) (UniProt P31749); assay: Inhibition of AKT phosphorylation in human A549 at 5 uM after 24 hrs by Western blot analysis; format: functional
How it was run: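 A549 cells treated 24 h with 5 μM compound, with DMSO controls. Lysed in Tris pH 7.4/NaCl/EDTA/EGTA/1% Triton X-100 buffer containing NaF, Na3VO4 and protease inhibitors, 10 min at 4°C, then cleared at 14,000 xg. 10 μg protein by BCA run on SDS-PAGE and blotted to PVDF. Probed with anti-pAKT and compared with pan-AKT.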

NCI-H522 = assay: Cytotoxicity against human NCI-H522 by SRB assay; format: functional, cell-based
How it was run: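 SRB cytotoxicity assay after 24 h drug exposure. Cells grown in DMEM with 10% FBS and penicillin/streptomycin at 37 °C under 5% CO2. Compounds taken from 10 mM DMSO stocks and diluted in medium over 0.1–50 μM, final DMSO 0.2%, with DMSO-only controls. IC50 obtained by non-linear regression of dose-response curves.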

A549 [2] = assay: Induction of autophagy in human A549 cells assessed as increase in LC3II after 3 hrs relative to control; format: functional, cell-based
How it was run: (§1)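 A549 cells given 5 μM compound, with DMSO-treated controls, and harvested at times from 0 to 24 h. Lysis buffer: 20 mM Tris pH 7.4, 150 mM NaCl, 1 mM EDTA/EGTA, 1% Triton X-100, NaF, Na3VO4 and protease inhibitors, 10 min at 4°C. 10 μg protein run on SDS-PAGE and immunoblotted for LC3B, with actin as loading reference.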

NCI-H460 = assay: Cytotoxicity against human NCI-H460 by SRB assay; format: functional, cell-based
Homo sapiens = species on record: Homo sapiens; details: at 5 µM
NCI-H226 = assay: Cytotoxicity against human NCI-H226 by SRB assay; format: functional, cell-based
NCI-H2126 = assay: Cytotoxicity against human NCI-H2126 by SRB assay; format: functional, cell-based
NCI-H23 = assay: Cytotoxicity against human NCI-H23 by SRB assay; format: functional, cell-based
[3] = Cytotoxicity against human H441 by SRB assay; format: functional; details: NCI-H441
A549 [4] = assay: Induction of autophagy in human A549 cells assessed as increase in LC3II after 24 hrs relative to control; format: functional, cell-based; how it was run: as §1
NCI-H1299 = assay: Cytotoxicity against human NCI-H1299 by SRB assay; format: functional, cell-based
A549 [5] = assay: Cytotoxicity against human A549 cells by SRB assay; format: functional, cell-based

Sequence of RAC-alpha serine/threonine-protein kinase (Homo sapiens) (P31749 whole entry): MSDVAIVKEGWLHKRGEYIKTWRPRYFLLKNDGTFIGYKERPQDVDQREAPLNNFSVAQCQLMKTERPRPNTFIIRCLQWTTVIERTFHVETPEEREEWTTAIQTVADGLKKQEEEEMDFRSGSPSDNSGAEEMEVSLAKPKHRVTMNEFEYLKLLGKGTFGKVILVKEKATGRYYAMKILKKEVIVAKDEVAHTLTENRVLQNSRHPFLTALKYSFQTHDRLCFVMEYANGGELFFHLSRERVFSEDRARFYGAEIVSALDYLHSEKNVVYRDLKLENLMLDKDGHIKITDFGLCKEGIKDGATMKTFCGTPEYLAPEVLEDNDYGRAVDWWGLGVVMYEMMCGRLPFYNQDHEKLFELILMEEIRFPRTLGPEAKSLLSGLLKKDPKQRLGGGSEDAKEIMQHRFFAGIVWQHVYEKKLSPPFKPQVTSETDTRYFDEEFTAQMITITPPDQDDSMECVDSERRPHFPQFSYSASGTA

inhibition [1] | SMILES | IC50 (NCI-H522) [nM] | Activity (A549 [2]) | IC50 (NCI-H460) [nM] | inhibition (Homo sapiens) | IC50 (NCI-H226) [nM] | IC50 (NCI-H2126) [nM] | IC50 (NCI-H23) [nM] | IC50 [3] [nM] | Activity (A549 [4]) | IC50 (NCI-H1299) [nM] | IC50 (A549 [5]) [nM]
inactive | O=C(CCCCCCC(=O)Nc1ccccc1)NO [VORINOSTAT] | 832 | inactive |  |  |  |  |  |  |  |  | 
Active | O=C(CCCCC[Se][Se]CCCCCC(=O)Nc1ccccc1)Nc1ccccc1 | 188 | Active | 2130 | Active | 1730 | 1090 | 279 | 92 | Active | 438 | 370

SMILES | inhibition [1] | IC50 (NCI-H522) [nM] | Activity (A549 [2]) | IC50 (NCI-H460) [nM] | inhibition (Homo sapiens) | IC50 (NCI-H226) [nM] | IC50 (NCI-H2126) [nM] | IC50 (NCI-H23) [nM] | IC50 [3] [nM] | Activity (A549 [4]) | IC50 (NCI-H1299) [nM] | IC50 (A549 [5]) [nM]
N#C[Se]CCCCCC(=O)Nc1ccccc1 | Active | 779 | Active | 1460 | Active | 1050 | 928 | 271 | 449 | Active | 923 | 653
